# A selection: hits, their analogues and other compounds. The true share with any hit is near 1.5%.
# CXCR6 inh: CXCR6 (human) receptor inhibition; O00574; CHO-K1 PathHunter CXCR6 beta-arrestin, luminescence; inhibition, % at 20 µM; 360,000 tested, 0.36% active; AID 602244; in the data active means inhibition above about 34%, passing the limit was not always enough;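 further: antagonist mode with CXCL16 agonist at 10 nM final; 0% = 10 nM CXCL16 with DMSO and 100% = unstimulated wells without agonist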
# CCR6 antag: CCR6 (human) receptor antagonism. AID 493098. CHO-K1 CCR6 PathHunter beta-arrestin, luminescence, CCL20-stimulated. 340,000 tested, 0.49% active. P51684. inhibition, % at 20 µM;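 active means compounds whose inhibition of the agonist-driven luminescence signal at 20 µM reaches about 50%, limit read from the data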;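 further: cells stimulated with CCL20 at 14 nM final; plate controls were DMSO with CCL20 for no effect and DMSO without agonist for full effect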
# Target sequence (P51684 whole entry, looked up): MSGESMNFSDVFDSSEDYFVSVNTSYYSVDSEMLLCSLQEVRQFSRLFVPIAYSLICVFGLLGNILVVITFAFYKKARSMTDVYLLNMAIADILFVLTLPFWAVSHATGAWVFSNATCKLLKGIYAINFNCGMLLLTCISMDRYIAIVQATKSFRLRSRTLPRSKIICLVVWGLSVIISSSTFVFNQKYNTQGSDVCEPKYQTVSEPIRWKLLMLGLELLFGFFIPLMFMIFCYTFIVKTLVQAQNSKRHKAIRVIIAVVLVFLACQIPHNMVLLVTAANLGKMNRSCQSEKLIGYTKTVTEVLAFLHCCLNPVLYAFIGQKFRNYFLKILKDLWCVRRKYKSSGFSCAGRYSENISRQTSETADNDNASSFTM
# APJ agonist: APJ receptor agonism. CHO-K1 APJ PathHunter beta-arrestin, luminescence; 0% DMSO wells, 100% apelin. P35414. activation, % at 20 µM. 330,000 tested, 0.11% active. AID 2520;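 active means activation more than six SD over the plate average, tested at 20 µM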;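 further: 0% = DMSO alone and 100% = apelin-13 at 10 nM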
#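 Incubation: overnight seeding, 90 min compound at 25 °C, 1 h detection; test system: PathHunter CHO-K1 APJ (AGTRL-1) beta-arrestin reporter cells; amount: 1000 cells/well; doses: one dose, 20 µM compound, 1% DMSO; measured by: beta-gal luminescence; measure: agonist-driven arrestin binding to APJ; benchmarks: negative DMSO alone, positive Apelin-13 at 10 nM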
# APJ antagonist: blocks the human apelin receptor APJ; P35414; CHO-K1 APJ beta-arrestin complementation, luminescence; inhibition, % at 20 µM; 330,000 tested, 0.32% active;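 active means inhibition above about 40% at 20 µM, limit read from the data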;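 further: cells challenged with 10 nM apelin-13 agonist together with compound; plate controls were apelin-13 plus DMSO wells for no effect and DMSO wells lacking apelin-13 for full effect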
# EBI2 block: antagonists of human EBI2 receptor | P32249 | inhibition, % at 5 µM | AID 651636 | EBI2 beta-arrestin recruitment, luminescence, 7a,25-OHC stimulated | 360,000 tested, 0.81% active; in the data active means inhibition above about 38%;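 further: enzyme fragment complementation signal reports receptor beta-arrestin coupling in cells; 0% = agonist plus DMSO wells and 100% = wells without agonist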
# EBI2 conf: EBI2 (human) antagonism, single concentration confirmation; shares compounds with EBI2 block; EBI2 beta-arrestin luminescence, 7a,25-OHC antagonism; inhibition, % at 5 µM; 2,400 tested, 29% active;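 active means inhibition of at least 50%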
# EBI2 agonist: EBI2 agonism counter-screen | shares compounds with EBI2 block | EBI2-expressing cells, agonist mode, luminescence, 60 min; 0% vehicle, 100% 7α,25-dihydroxycholesterol control | AID 652000 | activation, % at 5 µM | 2,400 tested, under 10 active;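 active means activation of at least 50%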
# bGal counter: beta-galactosidase inhibition counter-screen; shares compounds with EBI2 block; purified beta-galactosidase, luminescent Galacton Star, 15 min; inhibition, % at 5 µM; 2,400 tested, 1% active; AID 652176;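 active means replicate-average signal at least 3 plate SD below neutral wells, shown as high inhibition, flagging enzyme-inhibiting false positives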;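 further: 0% = DMSO wells with enzyme and 100% = wells lacking enzyme; higher means stronger loss of beta-gal luminescence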
# * marks the source's active call; other numbers are inactive results; · = no result given.
SMILES,CXCR6 inh,CCR6 antag,APJ agonist,APJ antagonist,EBI2 block,EBI2 conf,EBI2 agonist,bGal counter
CCCCOCCCNC(=O)C[C@@H]1C[C@@]2(C(=O)OC)CC(C)(C)CC=C2N(Cc2ccccc2)C1=O,·,·,·,·,9,·,·,·
N#CCCN(C(=O)COC(=O)CCN=C1NS(=O)(=O)c2ccccc21)c1ccc(F)cc1,-2,11,-6,-1,6,·,·,·
Cc1[nH]c2ccc(C(=O)N3CCN(c4ccccc4Cl)CC3)cc2c1C,1,-3,0,21,78*,56*,1,3
CCOC(=O)C1CCN(C(=O)COc2ccc(Cl)cc2)CC1,6,7,5,8,75*,54*,-2,-10
O=C1C=C(c2cccc3c2sc2ccccc23)C[C@@H](c2ccc(Cl)cc2)C1,12,11,-2,-4,45*,34,1,4
CCOC(=O)C(=O)/C(C#N)=C/Nc1ccc(F)cc1,-3,15,1,-4,-12,·,·,·
COc1ccc(NC(=O)CN2CCN(C3c4ccccc4-c4ccccc43)CC2)cc1,-4,6,0,21,47*,43,0,-16
CCOC(=O)C1=CCN(S(=O)(=O)c2ccccc2Cl)C1c1ccccc1 (stereo not drawn),-2,·,·,·,-12,·,·,·
O=C(/C=C/c1cccs1)N1CCN(Cc2ccc3c(c2)OCO3)CC1,9,4,5,-10,64*,44,-1,-13
COc1cc(-c2ccc3oc(-c4cccc(C)c4)c(C#CC4(O)CCCCC4)c3c2)cc(OC)c1OC,-2,-8,-5,0,-21,·,·,·
COc1ccc(C(=O)N2CCC(O)(c3ccc(Cl)cc3)CC2)cc1OC,-2,3,3,-15,52*,44,2,1
OC[C@@H]1CN(Cc2cccc(C(F)(F)F)c2)C[C@H](n2cnc3c(NCc4ccc(F)cc4)ncnc32)O1,-8,·,·,·,9,·,·,·
O=C(CN1CCN(S(=O)(=O)c2ccccc2)CC1)Nc1ccc(Cl)c(Cl)c1,-17,22,1,2,61*,45,1,-2
Cc1c(C(=O)N2CCC(N3CCSCC3)CC2)oc2c(F)cccc12,-7,6,-4,-10,47*,12,-1,-12
COc1ccc(-n2c(Cc3cccn3C)nnc2SCC(=O)NCCc2ccccc2)cc1,6,12,-1,6,44*,36,-1,4
Cc1ccc2[nH]c(O)c(N=Nc3ccccc3[N+](=O)[O-])c2c1,5,16,·,·,13,·,·,·
COc1ccc(C(=O)C2CCN(C(=O)c3ccc(C)cc3)CC2)cc1,3,-9,-2,1,53*,47,-1,-19
COC(=O)C[C@@H]1CC[C@H](NC(=O)CC2CC2)[C@@H](CO)O1,·,·,·,·,-2,·,·,·
CCN1/C(=C2\C(=O)N(C)C(=S)N2C)C=Cc2cc(OC)ccc21,11,20,-5,21,-4,·,·,·
COc1ccccc1C(NC(=O)C1CCN(CCOc2ccc3ccccc3c2)CC1)c1ccccn1 (stereo not drawn),16,·,·,·,45*,18,0,8
COc1ccc(CNC(=O)CCS(=O)(=O)c2cc3c(cc2Cl)NC(=O)CO3)cc1,-1,7,-8,-11,-1,·,·,·
COc1cccc(C(=O)NC(=S)Nc2cccnc2)c1,23,34,-5,21,-12,·,·,·
O=C(N/N=C/c1cc([N+](=O)[O-])ccc1O)c1cc(-c2ccccc2)nc2ccccc12,2,32,0,11,32,·,·,·
Cc1ccccc1C(=O)NC(C(N)=O)P(=O)(OC(C)C)OC(C)C (stereo not drawn),-2,2,-3,17,0,·,·,·
CCNC(=O)NC(=O)C(C)OC(=O)c1oc2ccccc2c1CSC1CCCCC1 (stereo not drawn),-3,13,-4,6,44*,35,0,2
SMILES,CXCR6 inh,CCR6 antag,APJ agonist,APJ antagonist,EBI2 block,EBI2 conf,EBI2 agonist,bGal counter
CC(=O)c1ccc(N2CCN(C(=O)COc3ccc4c(c3)CCC4)CC2)cc1,-1,16,-6,14,34,·,·,·
O=C1NC(=O)C2C3OC(C(Br)C3Br)C12 (stereo not drawn),3,·,·,·,-10,·,·,·
CC(=O)NNC(=O)c1csc(-c2csc(C)n2)n1,2,-9,2,-6,-11,·,·,·
Cn1nc(C(=O)NCC2COc3ccccc3O2)c2ccccc2c1=O (stereo not drawn),8,12,-3,20,3,·,·,·
O=C(CSc1ccc(Cl)cc1)Nc1ccccc1Oc1ccccc1,-9,11,0,13,55*,24,0,-11
CCOc1ccc(OCC(=O)N2CCN(S(=O)(=O)c3ccccc3)CC2)cc1,1,·,·,·,59*,28,0,-14
O=C1C=C(c2ccc3c(c2)oc2ccccc23)C[C@@H](c2ccc3c(c2)OCO3)C1,2,17,-6,7,71*,64*,1,-3
O=C(c1ccc(Cl)cc1)N1CCC(O)(CSc2ccccc2)CC1,2,5,4,-9,68*,71*,2,4
Cc1sc2ncnc(N3CCC(C(=O)NNC(=O)COc4ccc(Cl)cc4)CC3)c2c1C,-7,-10,·,·,51*,36,1,7
Cc1ccc(-c2nnc(SCC(=O)NNC(=O)COc3cccc(C)c3)n2C)cc1,-6,-19,-3,-28,45*,18,2,11
Cc1ccc(CNC(=O)c2ccc(S(=O)(=O)N3CCCCCC3)cc2)cc1,3,·,·,·,72*,35,-1,-8
O=C(N/N=C/c1ccc(N2CCOCC2)s1)c1ccccc1Cl,-8,18,-3,2,-3,·,·,·
Cc1ccc(C2CC(c3ccc(Cl)cc3)=NNC2=O)cc1 (stereo not drawn),0,-9,-1,7,50*,44,0,8
COc1ccc(N2CCN(C(=O)CSc3ccc(C)cc3)CC2)cc1,4,5,-3,3,64*,58*,1,3
CC(C)Cc1nc2sc3c(NCc4ccco4)ncnc3c2c2c1COC(C)(C)C2,3,-5,-4,-9,47*,42,0,4

# Screens deposited in PubChem by Sanford-Burnham Center for Chemical Genomics.
